Reference: publication PMC4822987 (Acta crystallographica. Section F, Structural biology …, 2016)

Assays:
[1] = molecular target: Leishmania mexicana arginase (LmARG) (Leishmania mexicana, UniProt Q6TUJ5); assay: Inhibitory activity assay, colorimetric arginase activity; assay type: biochemical
Method in brief: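 Recombinant LmARG (1 µM) started the reaction in 50 mM EPPS pH 8.0 with 100 µM MnCl2 and 30 mM L-arginine at 21°C. After 20 min it was stopped with H2SO4/H3PO4 acid plus α-isonitrosopropiophenone dye, then heated at 90°C for 1 h. Urea was read at 550 nm. Ki came from IC50 via Cheng–Prusoff, with Km from 0.5–150 mM arginine.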

S. mansoni arginase = settings: relative to ABH, ref Hai et al., 2014; cited from earlier work
human arginase I = settings: relative to ABH, ref Van Zandt et al., 2013; cited from earlier work
human arginase II = settings: relative to ABH, ref Golebiowski et al., 2013; cited from earlier work

| IC50 [1] [nM] | Ki [1] [nM] | SMILES | improved affinity in comparison with parent inhibitor ABH (S. mansoni arginase) [fold] | improved inhibitory potency (IC50) in comparison with parent inhibitor ABH (human arginase I) [fold] | improved inhibitory potency in comparison with parent inhibitor ABH (human arginase II) [fold] |
| --- | --- | --- | --- | --- | --- |
| 1300 ± 200 | 900 ± 100 | N[C@@H](CCCCB(O)O)C(=O)O [ABH, 2-(S)-amino-6-boronohexanoic acid, reference compound] |  |  |  |
| 2100 ± 300 | 1400 ± 200 | N[C@](CCCCB(O)O)(CCN1CCCCC1)C(=O)O [ABHPE, (R)-2-amino-6-borono-2-[2-(piperidin-1-yl)ethyl]hexanoic acid] | 5.0 | 6.5 | 3.8 |
| 1700 ± 400 | 1100 ± 300 | N[C@@](CCCCB(O)O)(C(=O)O)C1CCN(Cc2ccc(Cl)c(Cl)c2)CC1 (racemic) [ABHDP, (R)-2-amino-6-borono-2-[1-(3,4-dichlorobenzyl)piperidin-4-yl]hexanoic acid] | 2.4 | 7.4 | 7.4 |
